From ChEMBL document CHEMBL4706575, “Nonpeptidic quinazolinone derivatives as dual nucleotide-binding oligomerization domain-like receptor 1/2 antagonists for adjuvant cancer chemotherapy” (Eur J Med Chem, 2020)

Tests used:
[1] = target: T1, Nucleotide-binding oligomerization domain-containing protein 2 (Homo sapiens, UniProt Q9HC29); experiment: Antagonist activity at NOD2 in HEK-Blue hNOD2 cells assessed as inhibition of MDP-induced NFkappaB activation-mediated SEAP release at 5 uM preincubated for 3 hrs followed by MDP addition and measured after 20 hrs by spectrophotometric method relative to control; assay type: cell-based; settings: time 23.0 hrs
T1 sequence (Q9HC29 whole entry, the tested form may be a part): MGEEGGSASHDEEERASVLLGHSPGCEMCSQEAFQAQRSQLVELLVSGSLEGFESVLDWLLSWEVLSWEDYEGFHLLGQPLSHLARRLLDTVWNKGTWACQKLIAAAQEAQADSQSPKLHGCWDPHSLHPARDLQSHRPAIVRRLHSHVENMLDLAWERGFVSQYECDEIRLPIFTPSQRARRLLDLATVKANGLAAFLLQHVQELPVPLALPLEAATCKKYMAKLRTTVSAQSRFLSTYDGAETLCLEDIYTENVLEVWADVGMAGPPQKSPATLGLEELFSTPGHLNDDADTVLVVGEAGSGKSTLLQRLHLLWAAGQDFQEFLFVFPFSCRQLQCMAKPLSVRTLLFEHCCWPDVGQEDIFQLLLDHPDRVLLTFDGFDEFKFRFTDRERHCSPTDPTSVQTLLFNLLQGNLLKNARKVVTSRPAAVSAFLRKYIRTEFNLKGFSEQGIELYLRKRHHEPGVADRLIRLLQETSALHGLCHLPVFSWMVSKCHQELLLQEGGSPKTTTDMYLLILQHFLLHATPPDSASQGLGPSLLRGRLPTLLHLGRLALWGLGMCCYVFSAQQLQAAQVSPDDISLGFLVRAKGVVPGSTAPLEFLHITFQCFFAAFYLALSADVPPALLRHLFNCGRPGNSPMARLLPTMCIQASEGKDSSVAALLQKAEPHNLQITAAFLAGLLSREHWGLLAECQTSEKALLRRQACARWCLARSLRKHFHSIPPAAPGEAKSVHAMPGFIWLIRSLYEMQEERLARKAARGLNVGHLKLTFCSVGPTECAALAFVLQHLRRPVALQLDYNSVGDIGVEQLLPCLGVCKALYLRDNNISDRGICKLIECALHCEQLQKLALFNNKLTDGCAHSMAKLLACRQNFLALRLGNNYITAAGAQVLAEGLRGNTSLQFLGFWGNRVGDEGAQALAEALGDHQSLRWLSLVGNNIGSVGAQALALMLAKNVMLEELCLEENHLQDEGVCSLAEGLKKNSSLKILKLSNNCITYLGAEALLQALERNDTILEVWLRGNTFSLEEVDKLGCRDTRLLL

[2] = target: T1, Nucleotide-binding oligomerization domain-containing protein 2; experiment: Antagonist activity at NOD2 in HEK-Blue hNOD2 cells assessed as inhibition of MDP-induced NFkappaB activation-mediated SEAP release preincubated for 3 hrs followed by MDP addition and measured after 20 hrs by spectrophotometric method; assay type: cell-based
In short: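 HEK-Blue hNOD2 cells preincubated 3 h with a range of concentrations, then MDP 100 ng/mL for 20 h. SEAP quantified. SRB assay run to exclude cytotoxicity. IC50 by nonlinear semi-logarithmic fit, mean ± SD, n = 3.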

[3] = target: T2, Nucleotide-binding oligomerization domain-containing protein 1 (Homo sapiens) (UniProt Q9Y239); experiment: Antagonist activity at NOD1 in HEK-Blue hNOD1 cells assessed as inhibition of C12-iE-DAP-induced NFkappaB activation-mediated SEAP release at 5 uM preincubated for 3 hrs followed by C12-iE-DAP addition and measured after 20 hrs by spectrophotometric method relative to control; assay type: cell-based; settings: time 23.0 hrs
T2 sequence (whole entry): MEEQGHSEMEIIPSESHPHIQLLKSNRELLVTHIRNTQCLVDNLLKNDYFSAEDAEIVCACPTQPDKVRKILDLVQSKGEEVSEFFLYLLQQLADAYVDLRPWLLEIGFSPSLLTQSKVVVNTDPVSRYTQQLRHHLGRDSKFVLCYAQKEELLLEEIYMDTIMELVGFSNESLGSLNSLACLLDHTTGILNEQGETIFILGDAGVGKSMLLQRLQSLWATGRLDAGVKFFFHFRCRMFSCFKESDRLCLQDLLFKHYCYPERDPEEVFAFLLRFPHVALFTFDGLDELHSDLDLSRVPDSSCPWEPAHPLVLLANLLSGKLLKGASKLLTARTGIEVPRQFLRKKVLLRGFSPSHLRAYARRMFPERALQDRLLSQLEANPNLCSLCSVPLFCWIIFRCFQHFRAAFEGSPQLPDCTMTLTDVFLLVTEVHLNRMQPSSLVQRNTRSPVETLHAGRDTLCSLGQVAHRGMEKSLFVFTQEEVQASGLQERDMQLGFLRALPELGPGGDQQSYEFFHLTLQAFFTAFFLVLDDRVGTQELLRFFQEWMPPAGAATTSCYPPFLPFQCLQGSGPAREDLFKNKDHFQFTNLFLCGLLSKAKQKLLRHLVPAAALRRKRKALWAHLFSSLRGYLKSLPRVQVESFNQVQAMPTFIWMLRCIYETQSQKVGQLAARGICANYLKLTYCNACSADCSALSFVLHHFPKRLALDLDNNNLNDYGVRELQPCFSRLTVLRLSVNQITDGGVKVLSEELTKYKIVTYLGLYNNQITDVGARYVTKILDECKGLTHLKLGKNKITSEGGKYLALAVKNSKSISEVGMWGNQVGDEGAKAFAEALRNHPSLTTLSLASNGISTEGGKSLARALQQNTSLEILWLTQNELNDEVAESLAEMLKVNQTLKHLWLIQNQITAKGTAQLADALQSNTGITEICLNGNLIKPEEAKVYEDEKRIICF

[4] = target: T3, Nucleotide-binding oligomerization domain-containing protein 1 (Homo sapiens, UniProt Q9Y239); experiment: Antagonist activity at NOD1 in HEK-Blue hNOD1 cells assessed as inhibition of C12-iE-DAP-induced NFkappaB activation-mediated SEAP release preincubated for 3 hrs followed by C12-iE-DAP addition and measured after 20 hrs by spectrophotometric method; assay type: cell-based
T3 sequence (Q9Y239 whole entry): T2 sequence (whole entry)

[5] = Half life in mouse liver microsomes at 1.25 uM preincubated for 5 mins followed by NADPH generating system addition and measured for 120 mins by LC-MS/MS analysis; assay type: ADME, Microsome
In short: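 Mouse liver microsomes (1.25 mg/mL protein) in 100 mM phosphate pH 7.4 with 1.25 µM compound, preincubated 5 min at 37 °C. Reaction started with NADPH-generating system (1 mM NADP, 10 mM MgCl2, 10 mM G6P, 0.5 U/mL G6PDH). Sampled at 0–120 min, quenched with MeOH/ACN 1:1, analysed by LC-MS/MS.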

| Compound | IC50 [2] [nM] | inhibition ([3]; filed as antagonist) [%] | IC50 [4] [nM] | further results |
| --- | --- | --- | --- | --- |
| CN(C)c1cccc(Oc2cc3c(=O)[nH]cnc3cc2NC(=O)COCc2ccc(C(F)(F)F)cc2)c1 | 800 | 50.4 |  | inhibition ([1]; filed as antagonist): 54% |
| COC(=O)Cn1cnc2cc(C(=O)NCCCc3ccc(Cl)cc3)c(-c3cccc(F)c3)cc2c1=O |  | 65.3 | 3240 |  |
| O=C(NCCCc1ccccc1)c1cc2nc[nH]c(=O)c2cc1-c1cccc(F)c1 |  |  |  | inhibition [3]: -1.81% |
| O=C(NCCOCc1ccc(C(F)(F)F)cc1)c1cc2nc[nH]c(=O)c2cc1-c1cccc(F)c1 |  | 56.1 | 4110 |  |
| CN(C)c1cccc(Oc2cc3c(=O)[nH]cnc3cc2NC(=O)COCc2ccc(C#N)cc2)c1 |  |  | 9330 | inhibition [1]: 19.3%; inhibition [3]: 30.4% |
| COC(=O)Cn1cnc2cc(C(=O)NCCOCc3ccc(C(F)(F)F)cc3)c(-c3cccc(F)c3)cc2c1=O |  | 64 | 3460 |  |
| CN(C)c1cccc(Oc2cc3c(=O)n(CC(=O)N4CCC(F)CC4)cnc3cc2NC(=O)COCc2ccc(C(F)(F)F)cc2)c1 | 1110 | 89.1 | 210 | inhibition ([1]; filed as antagonist): 94.3% |
| CN(C)c1cccc(Oc2cc3c(=O)n(CC(=O)N4CCCC(F)(F)C4)cnc3cc2NC(=O)COCc2ccc(C(F)(F)F)cc2)c1 | 660 | 90.4 | 140 | inhibition ([1]; filed as antagonist): 94.2% |
| COC(=O)Cn1cnc2cc(NC(=O)CCCOc3ccc(C#N)cc3)c(Oc3cccc(N(C)C)c3)cc2c1=O |  | 48 |  |  |
| COC(=O)Cn1cnc2cc(NC(=O)COCc3ccc(C#N)cc3)c(Oc3cccc(N(C)C)c3)cc2c1=O |  | 55.7 |  | inhibition ([1]; filed as antagonist): 58.7% |
| COC(=O)Cn1cnc2cc(NC(=O)CCCOc3ccc(F)cc3)c(Oc3cccc(N(C)C)c3)cc2c1=O |  |  |  | inhibition [3]: 33.5% |
| O=C(NCCCOc1ccc(C(F)(F)F)cc1)c1cc2ncn(CC(=O)N3CCCCC3)c(=O)c2cc1-c1cccc(Cl)c1 | 800 | 93.2 | 800 | half-life at 1.25 µM [5]: 15.6 min |
| COC(=O)Cn1cnc2cc(C(=O)NCCCc3ccc(Cl)cc3)c(-c3cccc(Cl)c3)cc2c1=O |  | 58.2 | 1640 |  |
| O=C(NCCCOc1ccc(C(F)(F)F)cc1)c1cc2nc[nH]c(=O)c2cc1-c1cccc(Cl)c1 | 840 | 90 | 840 |  |
| COC(=O)Cn1cnc2cc(NC(=O)CCCOc3ccc(C(F)(F)F)cc3)c(Oc3cccc(N(C)C)c3)cc2c1=O |  | 70.9 | 2650 |  |
| O=C(COCc1ccc(C(F)(F)F)cc1)Nc1cc2nc[nH]c(=O)c2cc1Oc1cccc(N2CCOCC2)c1 |  |  |  | inhibition [3]: 37.6% |
| COC(=O)Cn1cnc2cc(NC(=O)COCc3ccc(Cl)cc3)c(Oc3cccc(N(C)C)c3)cc2c1=O |  | 69 | 4310 |  |
| CN(C)c1cccc(Oc2cc3c(=O)[nH]cnc3cc2NC(=O)CCCOc2ccc(C(F)(F)F)cc2)c1 | 4770 | 59.1 | 5640 | inhibition ([1]; filed as antagonist): 58.5% |
| COC(=O)Cn1cnc2cc(NC(=O)COCc3ccc(C(F)(F)F)cc3)c(Oc3cccc(N4CCOCC4)c3)cc2c1=O | 550 | 88.9 | 650 |  |
| O=C(NCCCc1ccccc1)c1cc2nc[nH]c(=O)c2cc1-c1cccc(Cl)c1 |  |  |  | inhibition [3]: 6.6% |
| O=C(COCc1ccc(C(F)(F)F)cc1)Nc1cc2ncn(CC(=O)N3CCCC(F)(F)C3)c(=O)c2cc1Oc1cccc(N2CCOCC2)c1 | 500 | 88.2 | 540 | half-life at 1.25 µM [5]: 12.9 min |
| O=C(NCCCc1ccc(Cl)cc1)c1cc2nc[nH]c(=O)c2cc1-c1cccc(F)c1 |  | 43.5 |  |  |
| CN(C)c1cccc(Oc2cc3c(=O)n(CC(=O)N4CCC(F)(F)CC4)cnc3cc2NC(=O)COCc2ccc(C(F)(F)F)cc2)c1 | 1180 | 82 | 270 | inhibition ([1]; filed as antagonist): 87% |
